The test system of this series is MS2 coat protein. Briefly: apparent Kd, MS2 coat protein; higher = weaker binding; RNA-MaP array; FMN 200 µM where present. In outline: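 The titrant was SNAP-549-labelled MS2 coat protein, run from 0.7 or 1.5 nM in doubling steps to 3 µM. It was applied to designs transcribed by stalled E. coli RNA polymerase on Illumina sequencing-chip clusters, without ligand first and then with constant ligand, in 100 mM Tris-HCl pH 7.5, 80 mM KCl, 4 mM MgCl2, BSA, DTT, yeast tRNA and Tween-20. The apparent Kd is the median of filtered per-cluster binding-curve fits, with green signal normalised to red-channel RNA signal and control-cluster median Fmax.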

[1] abbreviates: designed as: OFF switch for flavin mononucleotide, no ligand.
[2] abbreviates: ligand present: flavin mononucleotide, designed as: OFF switch for flavin mononucleotide.
Where [3] appears, read: designed as: ON switch for flavin mononucleotide, no ligand.
Setting [4] is: ligand present: flavin mononucleotide, designed as: ON switch for flavin mononucleotide.

What is called apparent Kd is the concentration giving half-maximal binding under the conditions of the assay.

As for “AAGAGGCGAGGAUAUACAUGAGGAUCACCCAUGUAAUCCGGAUAAGGAAGCAUGUCGUGUAGAAGGUGCCAUGA”, the “apparent Kd” value under setting [1] was found to be 20.7 nM and the “apparent Kd” value under setting [2] is 19.2 nM.
On to “UACAUUUAACAGAAGGCGUUUAUAUAUAACUUACGAGGAUAUGUAUAACAUGAGGAUCACCCAUGUAACAUGGAGAGAAUAUCU”, for which the “apparent Kd” value under setting [3] came out at 43.1 nM and the “apparent Kd” value under setting [4] amounted to 26.6 nM.
Turning to “UGGGUUGUUGUGAGGAUAUACUGUUUGUUUUGUUUGUAGAAGGUACAUGAGGAUCACCCAUGUUGGUUGUGGUU”, the “apparent Kd” value by setting is: under setting [1], 262 nM; under setting [2], 228 nM.
With “AAAUAAACUACGAAGAUAUCCUCACAUGAGGAUCACCCAUGUCAGGAUAUUUGUCCUAAAAGGACAGAGAAGGGACAUCGUAGA”, the “apparent Kd” value reads like this: under setting [1], 5.15 nM; under setting [2], 11.4 nM.
For the sequence “CCGGAAACGGGUAGCUGUACAUGAGGAUCACCCAUGUGAUCAGAGGAUAUGGAUCCUAAUUGGAUCCAGAAGGCUGUCAGCUAC”, the “apparent Kd” value was 119 nM under setting [3] and 29.1 nM under setting [4].
For the sequence “CCGAGCUUGGCAGGAUAUAGACUCGAAGUUGAUCCCGCCGGUGGAGACAUGAGGAUCACCCAUGUCUAGAAGGGCCAGUCGAAA”, the “apparent Kd” value runs as follows: under setting [1], 11.7 nM; under setting [2], 36 nM.
For “CUUGUGUUAGGAUAUGCGCCCUGAAGAAGCAGGGCCAGAGAGCAGAAGGAACAUGAGGAUCACCCAUGUGUGAC”, in that order: 60.3 nM and 51.2 nM.
In the case of “AUCUGACAUGAGGAUCACCCAUGUAUUCGAGCAUGAGGAUAUAUGACUCGUCAUCGGCGGAUAGAAGGCAUGGUUG”, the “apparent Kd” value by setting is: under setting [3], 97.5 nM; under setting [4], 189 nM.
In the case of “UGGCCUUUAGGAUAUCGGGUCUUUAACAUGAGGAUCACCCAUGUGGCACUCUCUUGAGAACGAGAAGGAAAACCCG”, the “apparent Kd” value under setting [1] is 23.2 nM and the “apparent Kd” value under setting [2] is 23.7 nM.
Turning to “UCACGUCGCCAAGGAUAUACCCGAAGAUCCAUGGUAGAAGGUGGUGACAUGAGGAUCACCCAUGUCCGCGCGGACAAGUGUGCU”, the “apparent Kd” value was 66 nM under setting [1] and 14.7 nM under setting [2].
As for “CAGAGGAUGUAAGGAUAUCGUCAGGAUAACUGACGAGAAGGUACAUGAGGAUCACCCAUGUAUAUGAAAGAUAAUAAACCUCUG”, the “apparent Kd” value reads like this: under setting [1], 13.5 nM; under setting [2], 18.8 nM.
For “UUAUUAAAUGUAGGAUAUGCAUAUUAUUAUUAUGCAGAAGGACAUGAGGAUCACCCAUGUAUAUUAUUAUUAUUUAUUAUAUAU”, in that order: 44.8 nM and 65.6 nM.
The corresponding values for “AACGGGUCAGGAUAUUGUUAGUUUAGUUGUUUGUAUUAGUUCGAGAAGGGACAUGAGGAUCACCCAUGUGGUAA” are 66.1 nM and 62 nM.
For “UUUUUACAUGAGGAUCACCCAUGUGAGGAUAUGGAUUCGCUGGCCGUAGCCAGUGGAUCCAGAAGGCGCGUGAU”, in that order: 90 nM and 175 nM.
Turning to “CUUUCGUGAGGAUAUCAGUAGUAAUAAUAUAAAAUUACUACUGAGAAGGCACAUGAGGAUCACCCAUGUUCCUC”, the “apparent Kd” value was 24.5 nM under setting [1] and 114 nM under setting [2].
On to “ACAUGCAUAGCGAUAUGAUCGAGAGAUCAUGUCGCUAAAUUUAGAAGGACAUGAGGAUCACCCAUGUAGGAUAUGGGAGCAUGU”, for which the “apparent Kd” value runs as follows: under setting [3], 49.5 nM; under setting [4], 10.8 nM.
As for “UGAACUUCAGAGAAGGUCGGAUGGCAACGGUCCGAAGGAUAUCUGGAAACAUGAGGAUCACCCAUGUAACCGGGUGGAUGUCCU”, the “apparent Kd” value by setting is: under setting [1], 35 nM; under setting [2], 113 nM.
“UUUAUUAAUUAGAAGGCAUGAUGAAUUACAAUAGACAUGAGGAUCACCCAUGUGUAUUCAUGUCAUGAGGAUAUAGUCAUAUAU”: the “apparent Kd” value reads like this: under setting [3], 10.3 nM; under setting [4], 7.27 nM.
“CUUCUGUGAGGAUAUGUUAGCUCCCAGAAUGUCGCUGGGAGACAGAAGGCACAUGAGGAUCACCCAUGUGGGCG”: the “apparent Kd” value under setting [1] stood at 35.2 nM and the “apparent Kd” value under setting [2] was 175 nM.
As to “UUACUCAUGUAAGGAUAUGCAGCCGAUACGGCUGCAGAAGGUACUAAAAUACAUGAGGAUCACCCAUGUCUUUUUAAUUUAGAC”, the “apparent Kd” value was determined as 140 nM under setting [3] and 73.7 nM under setting [4].
Turning to “UUUCUUGAUGUCAGGAUAUCGGGCACAAAAUCUAACGAGAAGGGACAUGAGGAUCACCCAUGUACGUUUUUGGG”, the “apparent Kd” value is, setting by setting: under setting [1], 92.9 nM; under setting [2], 249 nM.
Consider “AAGAAACAUGAGGAUCACCCAUGUGUAAAUAUGGGAGGAUAUACAAGGACGUAAGUCAAGGUAGAAGGCCUAAGAA”, for which the “apparent Kd” value came out at 172 nM under setting [3] and 32.7 nM under setting [4].
The corresponding values for “UUAUGGAUCACAGGAUAUCCAAGGGCGCGUCUGGCGCGCUCACAUGAGGAUCACCCAUGUCGAGUGGAGAAGGGUGGUUGACGG” are 466 nM and 68.3 nM.
Regarding “UGUAUACAUGAGGAUCACCCAUGUAAGGAUAUGCUUUAUUAUUAUUAUUAUUAUUGUUGCAGAAGGUACAUUGU”, the “apparent Kd” value is, setting by setting: under setting [1], 28.9 nM; under setting [2], 32.1 nM.
Turning to “CUUUUUUGAGGAUAUUAGUAGUAAAUAAAUAAAAUUACUACUGAGAAGGCACAUGAGGAUCACCCAUGUUCCUC”, the “apparent Kd” value amounted to 16.3 nM under setting [1] and 26.9 nM under setting [2].
The corresponding values for “AUUGAGUGAGGAUAUCCCGCUGCCGUGCGACCAUGGAGCUGGGAGAAGGCACAUGAGGAUCACCCAUGUGAGUU” are 19.3 nM and 45 nM.
The corresponding values for “CCUCUACAUGAGGAUCACCCAUGUGAGGAUAUGCGAGGCGCACUCGAUGAGCGCGCCGGUAGAAGGCAUGUGGU” are 24 nM and 55 nM.
On to “GGUUGUCAUCGUCAUCCUUUCGGUACAUGAGGAUCACCCAUGUAGGAUAUGCUGCGCUCGGUGUGGCAGAAGGGCGUGUGUGUU”, for which the “apparent Kd” value came to 23.8 nM under setting [1] and 40.3 nM under setting [2].
On to “GUGGUCAGACAUGAGGAUCACCCAUGUGGAAUAAAUAAGGGUUAGGAUAUGCAAUAUAGGAUAUAGCAGAAGGGAUGGUUGGUG”, for which the “apparent Kd” value by setting is: under setting [3], 128 nM; under setting [4], 173 nM.
Turning to “AGGAAGUUAGGAUAUGCUGCUCGUCACUUGCGUGAUGAGUAGCAGAAGGAACAUGAGGAUCACCCAUGUAAAAA”, the “apparent Kd” value runs as follows: under setting [1], 27.7 nM; under setting [2], 22.2 nM.
The corresponding values for “CAGCAAUGUAAGAAGGUAUUUAUUAUUAUAUUAUAAGGAUAUUACAUGAGGAUCACCCAUGUAUGAACCAAUAGCUGAAUUAUA” are 6.1 nM and 5.88 nM.
In the case of “UUAGAUAGGUCAGGAUAUCGAUUAUUGUAUAGUAUGAUUUACAUGAGGAUCACCCAUGUUAAAUACGAGAAGGGACGUUAGAUU”, the “apparent Kd” value is, setting by setting: under setting [1], 26.5 nM; under setting [2], 19 nM.
The corresponding values for “CUCCUCGUGUCGAACAUGAGGAUCACCCAUGUAAUGGGCACCGAGGAUAUCCCGCUGGCGUUAUGGGAGAAGGCGGUGGAUUUA” are 42.6 nM and 40.2 nM.
Consider “UGAGCGACCACAGGAUAUACUUGAGAAGACCGAGUAGAAGGGUGGAAGAGCAUGCAGUGACAUGAGGAUCACCCAUGUGGUUGG”, for which the “apparent Kd” value under setting [3] was determined as 97 nM and the “apparent Kd” value under setting [4] is 65.8 nM.
Take “UCGCGGGUGCAGAAGGGAUAGGCCUAUUUUCGUGGUGUCCAAACUUAACAUGAGGAUCACCCAUGUCAGGAUAUGCCCACGCGA”: the “apparent Kd” value was found to be 29.5 nM under setting [1] and 52.7 nM under setting [2].
Take “GGUGUCAUCGAGAAGGCCUCAACAUGAGGAUCACCCAUGUUGUAAUAUGGGAGGAUAUCGAUGAUACAGCUACGUUUCGUAGCG”: the “apparent Kd” value by setting is: under setting [3], 19.9 nM; under setting [4], 6.57 nM.
For “GAUAGGAUGUGAGGAUAUGCUGAGGAUACUUCAGCAGAAGGCACAUGAGGAUCACCCAUGUACACUUAUCAUAAAUACCCUAUC”, the “apparent Kd” value worked out at 13 nM under setting [1] and 17.9 nM under setting [2].
The corresponding values for “CCAGGCUGUGUGAGGAUAUGCUGGUCCUUGGAUCAGCAGAAGGCACAUGAGGAUCACCCAUGUGAAGAGCUUGG” are 16.4 nM and 65 nM.
Consider “UAUAUUAUUAUAGGAUAUGGAUAUGAUGCAUAUCCAGAAGGGUGAUUAUAAUAUAAUCUAUACAUGAGGAUCACCCAUGUUUAU”, for which the “apparent Kd” value by setting is: under setting [3], 216 nM; under setting [4], 78.5 nM.
Take “UUCCUACAUGAGGAUCACCCAUGUCAGGAUAUGUAGACGCAAAUUUACGAUUUGCGGAAUAGAAGGGACGUGAC”: the “apparent Kd” value came to 24.1 nM under setting [1] and 25.9 nM under setting [2].
The corresponding values for “CUCUUGUCAGGAUAUCUAAGCUGCCUCCCAGUAGCCGAAUUAGAGAAGGGACAUGAGGAUCACCCAUGUAAACG” are 105 nM and 34.2 nM.
Turning to “AAAAAACAUGAGGAUCACCCAUGUAAUAAAACGUCAGGAUAUUGAUUUUAUUAUUUAUUACAAGAAGGGACAAAAA”, the “apparent Kd” value runs as follows: under setting [3], 133 nM; under setting [4], 57.6 nM.
For the sequence “AUCCCGAUAGCAGGAUAUUUCUGCAGUUGUGGUUAGGUCGCCCUACAUGAGGAUCACCCAUGUAGAGAGAAGGGCUGUGGUAAU”, the “apparent Kd” value by setting is: under setting [1], 6.71 nM; under setting [2], 6.83 nM.
With “CCUAUGUGAGGAUAUGUCUGGUCUUCUUUUGUUUUUUACAGACAGAAGGCACAUGAGGAUCACCCAUGUCAGAC”, the “apparent Kd” value under setting [1] worked out at 16.8 nM and the “apparent Kd” value under setting [2] came to 24.4 nM.
Regarding “UAUAAUAUUAUAGGAUAUGGAUACGAUACGUAUCCAGAAGGGUGAUUAUAAUAUAAUCUAUACAUGAGGAUCACCCAUGUUUAU”, the “apparent Kd” value is, setting by setting: under setting [3], 228 nM; under setting [4], 98 nM.
As to “AAAAAGUCAGGAUAUGGCAAAGGUCACGAAAGUGACAAAGGCUAGAAGGGACAUGAGGAUCACCCAUGUAAAAA”, the “apparent Kd” value reads like this: under setting [1], 29 nM; under setting [2], 32.4 nM.
In the case of “CCUUUGAAGAUCCUAAAUUUCGACAUGAGGAUCACCCAUGUGCAGGAUAUCGUGCCAGUGAUGUGCGAGAAGGGCAGUCUCUGC”, the “apparent Kd” value under setting [1] amounted to 64.6 nM and the “apparent Kd” value under setting [2] was 73.9 nM.
The corresponding values for “UAUAUACAUGAGGAUCACCCAUGUAAGGAUAUGCAUUAUUAUUAUUAUUAUUAUUAUUGCAGAAGGUACAAUAU” are 40.7 nM and 39.3 nM.

The record behind these values is the EternaBench riboswitch data.
